Measurements reported in ChEMBL document CHEMBL1128722, “Mechanism-based isocoumarin inhibitors for human leukocyte elastase. Effect of the 7-amino substituent and 3-alkoxy group in 3-alkoxy-7-amino-4-chloroisocoumarins on inhibitory potency” (J Med Chem, 1995).

Key:
[1] = target: T1, Chymotrypsin-like elastase family member 2A (Sus scrofa) (UniProt P08419); assay: The second order inactivation rate constant expressed as inhibition of porcine pancreatic elastase (PPE).Inhibitor concentrations were 0.04-2.0 mM
T1 sequence (whole entry): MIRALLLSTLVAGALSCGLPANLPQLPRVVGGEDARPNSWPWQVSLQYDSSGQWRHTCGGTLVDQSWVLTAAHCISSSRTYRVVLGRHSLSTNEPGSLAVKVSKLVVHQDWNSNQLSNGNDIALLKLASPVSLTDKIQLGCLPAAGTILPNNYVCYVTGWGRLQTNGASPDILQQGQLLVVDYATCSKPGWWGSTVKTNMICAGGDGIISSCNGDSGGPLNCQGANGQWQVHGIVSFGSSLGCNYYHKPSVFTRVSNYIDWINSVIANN

[2] = target: T2, Neutrophil elastase (Homo sapiens) (UniProt P08246); assay: The second order inactivation rate constant expressed as inhibition of human leukocyte elastase (HLE). Inhibitor concentrations were 0.07-710 uM
T2 sequence (whole entry): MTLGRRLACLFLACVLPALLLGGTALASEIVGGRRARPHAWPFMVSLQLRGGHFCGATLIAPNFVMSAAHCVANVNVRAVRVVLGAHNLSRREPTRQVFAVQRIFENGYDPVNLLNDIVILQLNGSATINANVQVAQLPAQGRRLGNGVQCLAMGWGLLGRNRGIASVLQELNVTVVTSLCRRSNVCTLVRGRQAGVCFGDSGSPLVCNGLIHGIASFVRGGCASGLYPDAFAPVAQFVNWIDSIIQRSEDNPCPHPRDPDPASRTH
Summary of the method: (§1)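 Kitz–Wilson incubation method. Enzyme was preincubated with inhibitor (added in DMSO) in 0.1 M HEPES, 0.5 M NaCl, pH 7.5, at 25 °C. Aliquots were taken over time and diluted into pNA substrate: HLE MeO-Suc-Ala-Ala-Pro-Val-pNA (0.2–0.5 mM), PPE Suc-Ala-Ala-Ala-pNA, ChT and Cat G Suc-Val-Pro-Phe-pNA (0.4–0.5 mM). Release was read at 410 nm. kobs/[I] from ln(v0/vt) vs time. Mean of two determinations. Fast rates measured with equimolar inhibitor and enzyme.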

[3] = Half-life for hydrolysis was determined from kinetic constant.; format: ADME
Summary of the method: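 Spontaneous hydrolysis in 0.1 M HEPES, 0.5 M NaCl, pH 7.5, 10% v/v DMSO final, 25 °C. Inhibitor added from 2.9–5.0 mM DMSO stock. Ring opening followed as absorbance decrease at 385 nm (ε385 = 3300 M⁻¹ cm⁻¹). Half-life from the first-order rate. Two determinations, standard errors ±15% or less.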

[4] = target: T3, Cathepsin G (Homo sapiens) (UniProt P08311); assay: Inhibition of cathepsin G at 35-710 uM
T3 sequence (whole entry): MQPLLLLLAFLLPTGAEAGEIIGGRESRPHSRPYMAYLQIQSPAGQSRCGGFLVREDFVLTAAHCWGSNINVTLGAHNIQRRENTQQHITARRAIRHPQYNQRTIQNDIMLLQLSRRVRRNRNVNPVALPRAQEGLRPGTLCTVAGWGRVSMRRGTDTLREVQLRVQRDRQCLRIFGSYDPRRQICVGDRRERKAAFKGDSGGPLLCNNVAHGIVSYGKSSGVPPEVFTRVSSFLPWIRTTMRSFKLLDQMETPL
Summary of the method: as §1

[5] = target: T3, Cathepsin G (Homo sapiens); assay: Inhibition of cathepsin G(Cat G) at 35-710 uM
Summary of the method: as §1

[6] = target: T1, Chymotrypsin-like elastase family member 2A (Sus scrofa); assay: The second order inactivation rate constant was expressed as inhibition of porcine pancreatic elastase (PPE).Inhibitor concentrations were 2-600 uM
Summary of the method: as §1

[7] = target: Chymotrypsinogen A (Bos taurus) (UniProt P00766); assay: The second order inactivation rate constant was expressed as inhibition of chymotrypsin (ChT).Inhibitor concentrations were 360-570 uM
Summary of the method: as §1

[8] = target: T2, Neutrophil elastase (Homo sapiens); assay: The second order inactivation rate constant was expressed as inhibition of human leukocyte elastase (HLE). Inhibitor concentrations were 0.4-4 uM
Summary of the method: as §1

[9] = target: T2, Neutrophil elastase (Homo sapiens); assay: Inhibition of human leukocyte elastase(HLE) at 0.7-1.7 uM
Summary of the method: as §1

[10] = target: T2, Neutrophil elastase (Homo sapiens); assay: Second order inactivation rate constant for inhibition of human leukocyte elastase.
Summary of the method: as §1

[11] = target: T2, Neutrophil elastase (Homo sapiens); assay: Inhibition of human leukocyte elastase.
Summary of the method: as §1

| K obs / 1 [1] | K obs / 1 [2] | further results | Compound |
| --- | --- | --- | --- |
| 1900 M⁻¹ s⁻¹ | 40000 M⁻¹ s⁻¹ | half-life [3]: 2.5 h | O=C(O)CCC(=O)N[C@@H](Cc1ccccc1)C(=O)Nc1ccc2c(Cl)c(OCCBr)oc(=O)c2c1 |
| 1250 M⁻¹ s⁻¹ | > 480000 M⁻¹ s⁻¹ | K obs / 1 [4]: 200 M⁻¹ s⁻¹ | O=c1oc(OCCBr)c(Cl)c2ccc(NC(=S)Nc3ccccc3)cc12 |
| 20 M⁻¹ s⁻¹ | 310000 M⁻¹ s⁻¹ | half-life [3]: > 48 h | C[C@@H](NC(=O)Nc1ccc2c(Cl)c(OCCBr)oc(=O)c2c1)c1cccc2ccccc12 |
| 30 M⁻¹ s⁻¹ | 160000 M⁻¹ s⁻¹ | inhibition [5]: 19% | CC(C)(C)OC(=O)N[C@H](Cc1ccccc1)C(=O)Nc1ccc2c(Cl)c(OCCBr)oc(=O)c2c1 |
| 4950 M⁻¹ s⁻¹ | 480000 M⁻¹ s⁻¹ | K obs / 1 [4]: 70 M⁻¹ s⁻¹ | O=C(Cc1ccccc1)Nc1ccc2c(Cl)c(OCCBr)oc(=O)c2c1 |
| 13 M⁻¹ s⁻¹ | 140000 M⁻¹ s⁻¹ | half-life [3]: 6.4 h | C[C@@H](OC(=O)Nc1ccccc1)C(=O)Nc1ccc2c(Cl)c(OCCBr)oc(=O)c2c1 |
| – | – | k obs / 1 [6]: 5800 M⁻¹ s⁻¹; k obs / 1 [7]: 33 M⁻¹ s⁻¹; k obs / 1 [8]: 79000 M⁻¹ s⁻¹ | COc1oc(=O)c2cc(NC(=O)[C@H](Cc3c[nH]c4ccccc34)NC(=O)OC(C)(C)C)ccc2c1Cl |
| 2660 M⁻¹ s⁻¹ | > 570000 M⁻¹ s⁻¹ | inhibition [5]: 21% | C[C@@H](NC(=O)Nc1ccc2c(Cl)c(OCCBr)oc(=O)c2c1)c1ccccc1 |
| 4470 M⁻¹ s⁻¹ | 646000 M⁻¹ s⁻¹ | K obs / 1 [4]: 77 M⁻¹ s⁻¹ | CC(C)NC(=O)Nc1ccc2c(Cl)c(OCCBr)oc(=O)c2c1 |
| – | > 240000 M⁻¹ s⁻¹ | K obs / 1 [4]: 320 M⁻¹ s⁻¹ | O=C(O)c1cccc(N/C(S)=N/c2ccc3c(Cl)c(OCCBr)oc(=O)c3c2)c1 |
| – | – | k obs / 1 [9]: > 190000 M⁻¹ s⁻¹ | CCCOc1oc(=O)c2cc(NC(C)=O)ccc2c1Cl |
| – | – | k obs / 1 [10]: 2700 M⁻¹ s⁻¹; [I] [11]: 50 µM | CC(C)COc1oc(=O)c2cc(N)ccc2c1Cl |
| – | – | k obs / 1 [9]: > 220000 M⁻¹ s⁻¹ | CCCOc1oc(=O)c2cc(NC(=O)CC(C)C)ccc2c1Cl |
| 12 M⁻¹ s⁻¹ | 170000 M⁻¹ s⁻¹ | half-life [3]: 26 h | CC(C)(C)OC(=O)N[C@@H](Cc1c[nH]c2ccccc12)C(=O)Nc1ccc2c(Cl)c(OCCBr)oc(=O)c2c1 |
| – | – | k obs / 1 [10]: 9400 M⁻¹ s⁻¹; [I] [11]: 4 µM; half-life [3]: 3.6 h | CCOc1oc(=O)c2cc(N)ccc2c1Cl |
| 11 M⁻¹ s⁻¹ | 30000 M⁻¹ s⁻¹ | – | O=C(N[C@@H](Cc1ccccc1)C(=O)Nc1ccc2c(Cl)c(OCCBr)oc(=O)c2c1)c1ccccc1 |
| – | – | k obs / 1 [9]: > 120000 M⁻¹ s⁻¹ | CCCOc1oc(=O)c2cc(NC(=O)CCC)ccc2c1Cl |
| 40 M⁻¹ s⁻¹ | 170000 M⁻¹ s⁻¹ | – | C[C@H](NC(=O)Nc1ccc2c(Cl)c(OCCBr)oc(=O)c2c1)c1cccc2ccccc12 |
| 76 M⁻¹ s⁻¹ | 390000 M⁻¹ s⁻¹ | inhibition [5]: 22% | O=C(Nc1ccc2c(Cl)c(OCCBr)oc(=O)c2c1)Nc1cccc2ccccc12 |
| 3650 M⁻¹ s⁻¹ | – | K obs / 1 [4]: 240 M⁻¹ s⁻¹ | CC(C)(C)CC(=O)Nc1ccc2c(Cl)c(OCCBr)oc(=O)c2c1 |
| 6600 M⁻¹ s⁻¹ | – | K obs / 1 [4]: 56 M⁻¹ s⁻¹ | CC(C)(C)NC(=O)Nc1ccc2c(Cl)c(OCCBr)oc(=O)c2c1 |
| – | – | k obs / 1 [9]: > 150000 M⁻¹ s⁻¹ | CCCOc1oc(=O)c2cc(NC(=O)CSC)ccc2c1Cl |
| 300 M⁻¹ s⁻¹ | 21000 M⁻¹ s⁻¹ | – | O=C(Nc1ccccc1)Nc1cccc(C(=O)NC(Cc2ccccc2)C(=O)Nc2ccc3c(Cl)c(OCCBr)oc(=O)c3c2)c1 (stereo not drawn) |
| – | – | k obs / 1 [10]: 2000 M⁻¹ s⁻¹; [I] [11]: 26 µM | CC(C)Oc1oc(=O)c2cc(N)ccc2c1Cl |
| 1500 M⁻¹ s⁻¹ | – | – | COC(=O)CCC(=O)Nc1ccc2c(Cl)c(OCCBr)oc(=O)c2c1 |
| 75 M⁻¹ s⁻¹ | 85000 M⁻¹ s⁻¹ | half-life [3]: > 48 h | O=C1CC(c2ccccc2)CC(=O)N1c1ccc2c(Cl)c(OCCBr)oc(=O)c2c1 |
| 13 M⁻¹ s⁻¹ | 15600 M⁻¹ s⁻¹ | inhibition [5]: 21% | O=C(NCc1ccccc1)Nc1ccc2c(Cl)c(OCCCBr)oc(=O)c2c1 |
